Measurements published in ChEMBL document CHEMBL1141334, “Mirabamides A-D, depsipeptides from the sponge Siliquariaspongia mirabilis that inhibit HIV-1 fusion” (J Nat Prod, 2007).
Active and inactive are the calls of the source. No cut-off for these calls is given here. *1 amine or outer side, *2 acyl side, *3 side chain or, on linkers, in order; H or OH if unused. Where a SMILES comes first, the peptide text is derived from it. Bridges are numbered along the chain shown (N, C = ends). [ ]: non-standard residue; d: D form. The star is where a group is joined. dLeu(3R-OH) = CC(C)[C@@H](O[*:3])[C@@H](N[*:1])C(=O)[*:2]; Gln(3S,4R-Me2) = C[C@H]([C@H](N)C(=O)O)[C@@H](C)C(N)=O; dTyr(βR-OMe) = CO[C@H](c1ccc(O)cc1)[C@@H](N)C(=O)O; Pip(4S-Cl) = O=C(O)[C@@H]1C[C@@H](Cl)CCN1; X1 = CCC(C)/C=C(C)/C=C\C(O)C(C)(O)C(=O)*; Abu(3R-NH2) = C[C@@H](N)[C@H](N)C(=O)O; NMeT = CN[C@H](C(=O)O)[C@@H](C)O

Legend:
Staphylococcus aureus = assay: Antimicrobial activity against Staphylococcus aureus ATCC 25923 at 25 ug per disk after 18 hrs by disk diffusion method; type: functional, organism-based
In short: (§1)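 Modified disk diffusion. Bacteria: 500 µL of 24 h culture in 100 mL Antibiotic Medium 2 with 1% agar at 55 °C; C. albicans in Sabouraud dextrose agar at 55 °C. 10 mL seeded agar poured per dish, cooled 1 h. Compounds applied at 1–25 µg; zones of inhibition measured after 18 h at 37 °C.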

[1] = test system: Human immunodeficiency virus 1; assay: Inhibition of HIV LAV in BSC1 cells after 2.5 hrs by cell fusion assay; type: functional, organism-based; conditions: Human immunodeficiency virus 1, LAV, BSC-1, 2.5 h
Pseudomonas aeruginosa = assay: Antimicrobial activity against Pseudomonas aeruginosa ATCC 15442 at 25 ug per disk after 18 hrs by disk diffusion method; type: functional, organism-based; in short: as §1
[2] = test system: Human immunodeficiency virus 1; assay: Inhibition of HIV SF162 in TZM-bl cells after 48 hrs by neutralization assay; type: functional, organism-based; conditions: Human immunodeficiency virus 1, SF162, TZM-bl
In short: (§2)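 Env-pseudotyped viral particles (HXB2, CXCR4-using; SF162, CCR5-using) added with varying inhibitor concentrations (in H2O or 20% EtOH in H2O) to TZM-bl cells (CD4, CXCR4, CCR5) after overnight plating at 37 °C. Luciferase luminescence (RLU) read after 48 h at 37 °C. Duplicate or triplicate, on at least two different days.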

Escherichia coli = assay: Antimicrobial activity against Escherichia coli ATCC 8739 at 25 ug per disk after 18 hrs by disk diffusion method; type: functional, organism-based; in short: as §1
Bacillus subtilis [3] = assay: Antimicrobial activity against Bacillus subtilis ATCC 49343 at 1 ug per disk after 18 hrs by disk diffusion method; type: functional; conditions: ATCC 49343, 18 h, read-out: IZ
In short: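 Modified disk diffusion: 24 h bacterial culture seeded (500 µL per 100 mL) into Antibiotic Medium 2 with 1% agar at 55 °C, 10 mL poured into square dishes, cooled 1 h. Compound applied to disks (1–25 µg range tested); chloramphenicol 10 µg disk as control. Incubated 37 °C, 18 h; inhibition zone diameters measured.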

[4] = test system: Human immunodeficiency virus 1; assay: Inhibition of HIV HXB2 in TZM-bl cells after 48 hrs by neutralization assay; type: functional, organism-based; conditions: Human immunodeficiency virus 1, HXB2, TZM-bl; in short: as §2
[5] = Cytotoxicity against human TZM-bl cells after 24 hrs by MTT assay; type: functional, cell-based
In short: (§3)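 MTT kit assay. Cells seeded at 2 × 10^4/well, adhered 18 h, then exposed for 3 h (fusion-assay conditions) or 24 h (neutralization-assay conditions). Medium then replaced or diluted 3-fold with fresh growth medium, followed by 72 h further culture. Viability read at A570 after MTT.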

[6] = Cytotoxicity against african green monkey BSC1 cells after 3 hrs by MTT assay; type: cell-based; conditions: chlorocebus aethiops, bsc-1, 3 h; in short: as §3
HCT-116 = assay: Cytotoxicity against human HCT116 cells by MTT assay; type: functional, cell-based; in short: as §3
Bacillus subtilis [7] = assay: Antimicrobial activity against Bacillus subtilis ATCC 49343 at 5 ug per disk after 18 hrs by disk diffusion method; type: functional, organism-based; in short: as §1
Candida albicans = assay: Antifungal activity against Candida albicans ATCC 90027 at 5 ug per disk after 18 hrs by disk diffusion method; type: functional; conditions: ATCC 90027, 18 h, read-out: IZ; in short: as §1

| SMILES | Activity (Staphylococcus aureus) | IC50 [1] | Activity (Pseudomonas aeruginosa) | IC50 [2] | Activity (Escherichia coli) | zone of inhibition at 1 µg/disc (Bacillus subtilis [3]) | IC50 [4] | IC50 [5] | Activity [6] | IC50 (HCT-116) | Activity (Bacillus subtilis [7]) | zone of inhibition at 5 µg/disc (Candida albicans) |
| --- | --- | --- | --- | --- | --- | --- | --- | --- | --- | --- | --- | --- |
| CCC(C)/C=C(C)/C=C\C(O)C(C)(O)C(=O)NCC(=O)N[C@H](C(=O)N[C@H](C(=O)N[C@H](C(=O)N[C@H]1C(=O)N[C@H](COC)C(=O)NCC(=O)N[C@@H](C)C(=O)N(C)[C@@H]([C@@H](C)O)C(=O)N[C@H]([C@H](OC)c2ccc(O[C@@H]3O[C@@H](C)[C@H](O)[C@@H](O)[C@H]3O)cc2)C(=O)N2CCCC[C@H]2C(=O)O[C@@H]1C(C)C)[C@@H](C)[C@@H](C)C(N)=O)[C@@H](C)N)[C@@H](C)O (stereo not given in full) [MIRABAMIDE D] | inactive | 3.9 µM | inactive | 1.31 µM | inactive | 9 mm | 0.189 µM | 3.9 µM | Non-toxic | – | – | – |
| CCC(C)/C=C(C)/C=C\C(O)C(C)(O)C(=O)NCC(=O)N[C@H](C(=O)N[C@H](C(=O)N[C@H](C(=O)N[C@H]1C(=O)N[C@H](COC)C(=O)NCC(=O)N[C@@H](C)C(=O)N(C)[C@@H]([C@@H](C)O)C(=O)N[C@H]([C@H](OC)c2ccc(O)cc2)C(=O)N2CCCC[C@H]2C(=O)O[C@@H]1C(C)C)[C@@H](C)[C@@H](C)C(N)=O)[C@@H](C)N)[C@@H](C)O (stereo not given in full) [PAPUAMIDE A] | inactive | 0.073 µM | inactive | – | inactive | – | – | – | Non-toxic | 3.5 µM | – | – |
| CCC(C)/C=C(C)/C=C\C(O)C(C)(O)C(=O)NCC(=O)N[C@H](C(=O)N[C@H](C(=O)N[C@H](C(=O)N[C@H]1C(=O)N[C@H](COC)C(=O)NCC(=O)N[C@@H](C)C(=O)N(C)[C@@H]([C@@H](C)O)C(=O)N[C@H]([C@H](OC)c2ccc(O[C@@H]3O[C@@H](C)[C@H](O)[C@@H](O)[C@H]3O)cc2)C(=O)N2CC[C@H](Cl)C[C@H]2C(=O)O[C@@H]1C(C)C)[C@@H](C)[C@@H](C)C(N)=O)[C@@H](C)N)[C@@H](C)O (stereo not given in full) [MIRABAMIDE A] | inactive | 0.041 µM | inactive | 0.4 µM | inactive | – | 0.14 µM | 1.8 µM | Non-toxic | 2.22 µM | Active | 9 mm |
| CCC(C)/C=C(C)/C=C\C(O)C(C)(O)C(=O)NCC(=O)N[C@H](C(=O)N[C@H](C(=O)N[C@H](C(=O)N[C@H]1C(=O)N[C@H](COC)C(=O)NCC(=O)N[C@@H](C)C(=O)N(C)[C@@H]([C@@H](C)O)C(=O)N[C@H]([C@H](OC)c2ccc(O)cc2)C(=O)N2CC[C@H](Cl)C[C@H]2C(=O)O[C@@H]1C(C)C)[C@@H](C)[C@@H](C)C(N)=O)[C@@H](C)N)[C@@H](C)O (stereo partly drawn) [MIRABAMIDE C] (X1-GT[Abu(3R-NH2)][Gln(3S,4R-Me2)][dLeu(3R-OH)][dS](Me)GA[NMeT][dTyr(βR-OMe)][Pip(4S-Cl)]; ester 5-C) | inactive | 1.3 µM | inactive | 1.01 µM | inactive | 9 mm | 0.144 µM | 2.2 µM | Non-toxic | – | – | 9 mm |
| C/C=C(\NC(=O)[C@@H](NC(=O)CNC(=O)C(C)(O)C(O)/C=C\C(C)=C\C(C)CC)[C@@H](C)O)C(=O)N[C@H](C(=O)N[C@H]1C(=O)N[C@H](COC)C(=O)NCC(=O)N[C@@H](C)C(=O)N(C)[C@@H]([C@@H](C)O)C(=O)N[C@H]([C@H](OC)c2ccc(O[C@@H]3O[C@@H](C)[C@H](O)[C@@H](O)[C@H]3O)cc2)C(=O)N2CC[C@H](Cl)C[C@H]2C(=O)O[C@@H]1C(C)C)[C@@H](C)[C@@H](C)C(N)=O (stereo not given in full) [MIRABAMIDE B] | inactive | > 10 µM | inactive | > 50 µM | inactive | – | > 50 µM | – | Non-toxic | – | Active | 9 mm |
